Measurements: the RNAGym collection of RNA variant scans (doi:10.1126/science.aae0568)
Variants at the floor of the assay were thinned out.

B1: tRNA (parent)
chain: GUUCCGUUGGCGUAAUGGUAACGCGUCUCCCUCCUAAGGAGAAGACUGCGGGUUCGAGUCCCGUACGGAACG

Variants of: B1
Assay: yeast fitness relative to wild type (ratio to wild type); higher = fitter; tRNA-Arg(CCU), competitive growth, 37 C, YPD
How it was run: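 Amplicons of the tRNA-Arg(CCU) gene were sequenced, 100-nucleotide paired-end, from the start population and from each end population of a pooled yeast competition. The competition, in six parallel replicates, lasted 24 hours in YPD at 37°C. Fitness relative to wild type was calculated from changes in genotype frequencies. Genotypes had to have ≥ 100 starting reads, and estimates < 0.5 were set to 0.5.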

Variant	yeast fitness
G6A C11A C61A	≤ 0.5
G6A C11A C66U	0.592
G6A C11A U16C U32G C49G C55A	≤ 0.5
G6A C11A U19A A69U	0.577
G6A C11A U32A C34G G58A	≤ 0.5
G6A C11A U47C	≤ 0.5
G6A C11G A21C C22G C30G A45U	≤ 0.5
G6A C11G A21G C27G C29U U35G G56C G63A U64C G67C	≤ 0.5
G6A C11G A37C C60A A70G	≤ 0.5
G6A C11G A45U A57G A70G	≤ 0.5
G6A C11G C61G	≤ 0.5
G6A C11G G17U G38A A43U U54A	≤ 0.5
G6A C11U A69U	0.707
G6A C11U C22G	0.555
G6A C11U C27A	0.719
G6A C11U C33U U64C A70C	≤ 0.5
G6A C11U C34G	0.567
G6A C11U C49G C62U	≤ 0.5
G6A C11U C55U	0.814
G6A C11U C62A A65U C66U	≤ 0.5
G6A C11U G23A C46A C55A	≤ 0.5
G6A C11U G68A	≤ 0.5
G6A C11U U13C A43G G67A	0.58
G6A C22A G23A C33U C34G G68C	≤ 0.5

Variant	yeast fitness
G6A C22A U35A	≤ 0.5
G6A C22G A69C	0.591
G6A C22G C60A C62U	≤ 0.5
G6A C22G G25A U47A A70C	≤ 0.5
G6A C22G U53A	≤ 0.5
G6A C22U A37G G68A A69G	≤ 0.5
G6A C22U A40G A43U C46G C49G C62U	≤ 0.5
G6A C22U A42C U54A	≤ 0.5
G6A C22U C30G A36G	0.621
G6A C22U G23C C49G U53G A57G	≤ 0.5
G6A C24A	0.654
G6A C24A C27U C29G G44C G68C	≤ 0.5
G6A C24G G39C C61U C66U	≤ 0.5
G6A C24U A36C A43U A69U	≤ 0.5
G6A C24U A37G C61G C66U A69U	≤ 0.5
G6A C24U A37U A40U	≤ 0.5
G6A C24U A40U A45U	≤ 0.5
G6A C24U A65C	≤ 0.5
G6A C24U C61G C62U C66U A69U	≤ 0.5
G6A C24U C61G G68U	≤ 0.5
G6A C24U G58A	0.67
G6A C24U G67A	0.72
G6A C24U U26G C34A C46G G56A C66U	≤ 0.5
G6A C24U U28A C60U	≤ 0.5

Variant	yeast fitness
G6A C24U U32G A40U	≤ 0.5
G6A C24U U32G A40U U64G	≤ 0.5
G6A C24U U54G A65U	≤ 0.5
G6A C24U U59C A69C	≤ 0.5
G6A C27A C30U G41C A43U C49A	0.52
G6A C27G	0.758
G6A C27G A36C A42C	0.58
G6A C27G A36C A42C A57U U64A A70C	≤ 0.5
G6A C27G A45G	0.521
G6A C27G C31G G50A A70U	≤ 0.5
G6A C27G C34G A65C	≤ 0.5
G6A C27G G38C	≤ 0.5
G6A C27G G38C A65C	0.595
G6A C27U A42U	≤ 0.5
G6A C27U A69U	0.695
G6A C27U C29A	≤ 0.5
G6A C27U C29A G58C C66U	≤ 0.5
G6A C29A A37U G67C	≤ 0.5
G6A C29A C31G G67A	≤ 0.5
G6A C29A G67C	≤ 0.5
G6A C29A U32C A42U G67A	≤ 0.5
G6A C29G	0.634
G6A C29G A65U	≤ 0.5
G6A C29G A69C	≤ 0.5

Variant	yeast fitness
G6A C29G U32C A69C	≤ 0.5
G6A C29G U35G C61U	≤ 0.5
G6A C29U	0.748
G6A C29U A42U A43U C55G	≤ 0.5
G6A C30A A45U	0.667
G6A C30A C31G G39C	0.534
G6A C30A G39A U47A G63C	≤ 0.5
G6A C30G	0.711
G6A C30G G67C	≤ 0.5
G6A C30U A37G	≤ 0.5
G6A C30U G51C	≤ 0.5
G6A C30U U54A	≤ 0.5
G6A C31A A37C	≤ 0.5
G6A C31A G51C C55G A57U C66U	≤ 0.5
G6A C31G A65G	0.547
G6A C31G A70C	0.553
G6A C31G C34G A43U G68C A69G	≤ 0.5
G6A C31G C34U C46U G56A	≤ 0.5
G6A C31G C61U	≤ 0.5
G6A C31G G50A	0.61
G6A C31U A43U	0.529
G6A C31U G51A	0.599
G6A C31U G63A	0.582
G6A C33A A37C	≤ 0.5

Variant	yeast fitness
G6A C33A G58A G63C	≤ 0.5
G6A C33A U35A G68C	≤ 0.5
G6A C33G C34G A69U	≤ 0.5
G6A C33G C34G C60A A69U	≤ 0.5
G6A C33G C34G C61A G67U	≤ 0.5
G6A C33G G48A U54C C66G A70C	≤ 0.5
G6A C33G U47A U64G	0.558
G6A C33U	0.649
G6A C33U G50A G52C A65C	≤ 0.5
G6A C33U G56C C60U	≤ 0.5
G6A C34A A40U	0.556
G6A C34A C46U A65C	≤ 0.5
G6A C34A U47G C49G C60G	≤ 0.5
G6A C34G A37G G67U	≤ 0.5
G6A C34G A37U C49G	0.532
G6A C34G C62U G68C	≤ 0.5
G6A C34G G68A	0.556
G6A C34G U59A	0.547
G6A C34U A40G G68A	≤ 0.5
G6A C34U G39C	≤ 0.5
G6A C46A	0.97
G6A C46G U64A	0.667
G6A C49U	0.959
G6A C49U G58A	0.654

Variant	yeast fitness
G6A C49U G58A A69C	0.605
G6A C55U G58A G67A	≤ 0.5
G6A C60A G67C	0.536
G6A C61A G67A	0.547
G6A C61U G63C	≤ 0.5
G6A C62G	0.827
G6A C66U	1.03
G6A C66U G67A	0.661
G6A G9A	0.969
G6A G9A C24G U35A G48C	≤ 0.5
G6A G9A C29U C46U G67C	≤ 0.5
G6A G9C A14G	≤ 0.5
G6A G9C A21C C30U A45U C55A	0.517
G6A G9C A42U A43U A65G G68A A70C	0.663
G6A G9C C11G C22A C30U C31G G67U	≤ 0.5
G6A G9C C11G C34U A57U	≤ 0.5
G6A G9C C27A C31A	≤ 0.5
G6A G9C C31U	≤ 0.5
G6A G9C C31U C62U G68C	≤ 0.5
G6A G9C C46G	0.561
G6A G9C G44C	0.605
G6A G9C G68C	≤ 0.5
G6A G9C U32C A36G	≤ 0.5
G6A G9U	0.774

Variant	yeast fitness
G6A G10A A43G U47G	0.761
G6A G10A C30U C60G	≤ 0.5
G6A G10A G39C A70C	≤ 0.5
G6A G10C	0.725
G6A G10C A20G C22U G38C C61G	≤ 0.5
G6A G10C A20G C22U G38C U53C C61G	≤ 0.5
G6A G10C C30A A69U	0.786
G6A G10C C30A U32C A69U	0.586
G6A G12A	0.764
G6A G12A A21G C46A	0.636
G6A G12A A70U	0.656
G6A G12A C22U A42C	≤ 0.5
G6A G12A C27G G68C A70U	0.549
G6A G12A C27U C30G C55U A57C	≤ 0.5
G6A G12A C34U G41A	0.556
G6A G12A G23C C49G U53G A57G	≤ 0.5
G6A G12A U16C	0.537
G6A G12C A36C	≤ 0.5
G6A G12C C27A A37G C49U	≤ 0.5
G6A G12C G18C G41A A43G G48A	≤ 0.5
G6A G17A A69U	0.551
G6A G17A C24G C27G G67A	≤ 0.5
G6A G17A C27U C31G C66G	≤ 0.5
